# Tests used:
# [1] = target: T1, Glutamate receptor ionotropic, AMPA (Rattus norvegicus) (UniProt P19491+P19492+P19493+P19490); test: Positive allosteric modulation of rat Purkinje neuron AMPA receptor assessed as change in kainate-induced current at 10^-10 M measured for 2 mins by patch clamp assay (rvb = 100%)
# In short: (§1)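 Purkinje neurons were freshly isolated from the cerebellum of 12–16-day-old rat pups by protease/collagenase digestion at 34°C under O₂. Whole-cell patch clamp was used, with compounds given by fast perfusion in extracellular saline at pH 7.32. Kainic acid (20 µM) was applied three times per concentration, 2 min apart, with a 3-min washout between concentrations. Current amplitude was normalized to the KA control (100%), using 4–7 neurons per concentration.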
# [2] = target: T1, Glutamate receptor ionotropic, AMPA (Rattus norvegicus); test: Positive allosteric modulation of rat Purkinje neuron AMPA receptor assessed as change in kainate-induced current at 10^-9 M measured for 2 mins by patch clamp assay (rvb = 100%); in short: as §1
# [3] = target: T1, Glutamate receptor ionotropic, AMPA (Rattus norvegicus); test: Positive allosteric modulation of rat Purkinje neuron AMPA receptor assessed as change in kainate-induced current at 10^-11 M measured for 2 mins by patch clamp assay (rvb = 100%); in short: as §1
# [4] = target: T1, Glutamate receptor ionotropic, AMPA (Rattus norvegicus); test: Positive allosteric modulation of rat Purkinje neuron AMPA receptor assessed as change in kainate-induced current at 10^-12 M measured for 2 mins by patch clamp assay (rvb = 100%); in short: as §1
# [5] = target: T1, Glutamate receptor ionotropic, AMPA (Rattus norvegicus); test: Positive allosteric modulation of rat Purkinje neuron AMPA receptor assessed as change in kainate-induced current at 10^-7 M measured for 2 mins by patch clamp assay (rvb = 100%); in short: as §1
# [6] = target: T1, Glutamate receptor ionotropic, AMPA (Rattus norvegicus); test: Positive allosteric modulation of rat Purkinje neuron AMPA receptor assessed as change in kainate-induced current at 10^-8 M measured for 2 mins by patch clamp assay (rvb = 100%); in short: as §1
# [7] = target: T1, Glutamate receptor ionotropic, AMPA (Rattus norvegicus); test: Positive allosteric modulation of rat Purkinje neuron AMPA receptor assessed as change in kainate-induced current at 10^-6 M measured for 2 mins by patch clamp assay (rvb = 100%); in short: as §1
# [8] = target: T1, Glutamate receptor ionotropic, AMPA (Rattus norvegicus); test: Positive allosteric modulation of rat Purkinje neuron AMPA receptor assessed as change in kainate-induced current at 10^-5 M measured for 2 mins by patch clamp assay (rvb = 100%)
# [9] = target: T1, Glutamate receptor ionotropic, AMPA (Rattus norvegicus); test: Positive allosteric modulation of rat Purkinje neuron AMPA receptor assessed as change in kainate-induced current at 3 x 10^-5 M measured for 2 mins by patch clamp assay (rvb = 100%)
SMILES,Activity [1],Activity [2],Activity [3],Activity [4],Activity [5],Activity [6],Activity [7],Activity [8],Activity [9]
CCc1nc2c(c(Oc3ccc(Oc4nc(CC)nc5c4CCCC5)cc3)n1)CCCC2,126%,155%,117%,100%,100%,128%,,,
c1cc(Oc2nc(C3CC3)nc3c2CCCC3)ccc1Oc1nc(C2CC2)nc2c1CCCC2,100%,95%,100%,,97%,96%,96%,,
CC(C)c1nc2c(c(Oc3ccc(Oc4nc(C(C)C)nc5c4CCCC5)cc3)n1)CCCC2,72%,82%,84%,100%,98%,92%,,,
NS(=O)(=O)c1cc2c(cc1Cl)NC(C1CC3C=CC1C3)NS2(=O)=O (stereo not given),,,,,100%,,145%,235%,560%

# More lines, now with the values ahead:
Activity [1],Activity [2],Activity [3],Activity [4],Activity [5],Activity [6],Activity [7],Activity [8],Activity [9],SMILES
108%,120%,100%,,133%,125%,145%,,,CC(C)(C)c1nc2c(c(Oc3ccc(Oc4nc(C(C)(C)C)nc5c4CCCC5)cc3)n1)CCCC2
143%,170%,132%,108%,85%,123%,78%,,,Cc1nc2c(c(Oc3ccc(Oc4nc(C)nc5c4CCCC5)cc3)n1)CCCC2

# Reference: ChEMBL document CHEMBL4373668, “Bivalent AMPA receptor positive allosteric modulators of the bis(pyrimidine) series” (Medchemcomm, 2019)
